Where only a bound is given, the exact number is not on record here.

One test concerns HL-60. The test can be described thus: Cytotoxicity in HL-60 (human leukemia) cell line. It counts as functional, cell-based.
The test system of a further test is SCLC. The test can be described thus: Cytotoxicity in SCLC (human lung carcinoma) cell line. It counts as functional, cell-based.
In the next test the test system is NCI. The test can be described thus: Complete inhibition of cell growth of 60-human tumor cell line detected by National Cancer Institute. It counts as functional, cell-based. The conditions noted are these: read-out: Log IC50 (converted). In short, it runs like this: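 National Cancer Institute preclinical 60 human tumour cell line drug discovery screen. Read-out is the log IC₅₀ (M) at which complete inhibition of cell growth is detected in at least one cell line. Scored qualitatively: +++ at -7.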

The target in test [1] is DNA topoisomerase II (Homo sapiens) (UniProt P11388+Q02880). The test can be described thus: Relative activity to induce mammalian DNA topoisomerase II-mediated DNA cleavage. It counts as functional.

As usually defined, the IC50 is the concentration that inhibits the measured activity by half. High values mean a need for much substance, low ones inhibition by little substance. In the case of `O=C1C(Cl)=C(Oc2cccc(O)c2)C(=O)c2c(O)ccc(O)c21`, the values for the half-inhibitory concentration (IC50) in the test on HL-60 and in the test on SCLC were 160 nM and 450 nM, respectively. For the same compound, the concentration for complete growth inhibition with NCI is 1000 nM. This compound had an Activity in test [1] of 100.
In the case of `COc1cc(OC)c2c3c(oc2c1)C(=O)c1c(OC)ccc(OC)c1C3=O`, the values for the IC50 in the test with HL-60 and in the test with SCLC were 128000 nM and above 10000 nM, respectively. Moreover, the concentration for complete growth inhibition in the test on NCI is 10000 nM. For the same compound, the Activity in test [1] turned out to be 2.
Turning to `COc1cccc(OC2=C(Cl)C(=O)c3c(OC)ccc(OC)c3C2=O)c1`, the IC50 in the test on HL-60 amounted to 440 nM; in the test with SCLC it was 2000 nM. For the same compound, the concentration for complete growth inhibition in the test on NCI was 1000 nM. Besides, in test [1], the Activity was found to be 20.
In the same order, the values of `COc1cccc(OC2=C(Cl)C(=O)c3c(OC(C)=O)ccc(OC(C)=O)c3C2=O)c1` are 200 nM, 5000 nM, 1000 nM and 200.
`Cc1ccc[n+](C2=C([O-])C(=O)c3c(O)ccc(O)c3C2=O)c1`: the IC50 in the test on HL-60 was 30000 nM; in the test with SCLC it was above 10000 nM. For the same compound, the Activity in test [1] came to 0.5.
For `COc1ccc(OC)c2c1C(=O)C(Cl)=C(Cl)C2=O`, the half-maximal inhibitory concentration (IC50) came out at 220 nM in the test with HL-60 and 1000 nM with SCLC. In test [1], the Activity amounted to 200.
For `COc1cccc(OC2=C(Oc3cccc(OC)c3)C(=O)c3c(OC)ccc(OC)c3C2=O)c1`, the IC50 with HL-60 was 160 nM; in the test on SCLC, 1000 nM. In addition, the concentration for complete growth inhibition in the test with NCI was 100 nM. The compound further yielded an Activity in test [1] of 0.
For the compound `O=C1c2oc3cc(O)cc(O)c3c2C(=O)c2c(O)ccc(O)c21`, the IC50 amounted to 390 nM with HL-60 and 1500 nM in the test with SCLC. Besides, in the test with NCI, the concentration for complete growth inhibition was 100 nM. The compound also gave an Activity in test [1] of 2000.
For `COc1cc(OC)cc(OC2=C(Cl)C(=O)c3c(OC)ccc(OC)c3C2=O)c1`, the half-inhibitory concentration (IC50) in the test with HL-60 came out at 120 nM; with SCLC, 2000 nM. Further, in the test with NCI, the concentration for complete growth inhibition was 1000 nM. This compound registered an Activity in test [1] of 100.
Regarding `O=C1C(Cl)=C(Oc2cc(O)cc(O)c2)C(=O)c2c(O)ccc(O)c21`, the concentration for half-maximal inhibition (IC50) worked out at 250 nM in the test with HL-60 and 500 nM in the test with SCLC. The concentration for complete growth inhibition in the test with NCI is 1000 nM. This compound displayed an Activity in test [1] of 200.
For `O=C1C=CC(=O)c2c(O)c(Cl)c(Cl)c(O)c21`, the concentration for half-maximal inhibition (IC50) in the test on HL-60 is 49 nM; in the test on SCLC it was 300 nM.
For `O=C1C=CC(=O)c2c(O)c(Oc3ccccc3)c(Oc3ccccc3)c(O)c21`, the IC50 stood at 130 nM in the test with HL-60 and 100 nM in the test with SCLC. Further, in the test on NCI, the concentration for complete growth inhibition was 100 nM. For the same compound, in test [1], the Activity turned out to be 500.
Take `COc1cccc(OC2=C(Cl)C(=O)c3c(O)ccc(O)c3C2=O)c1`: the half-maximal inhibitory concentration (IC50) in the test with HL-60 came out at 200 nM; with SCLC, 500 nM. For the same compound, the concentration for complete growth inhibition with NCI was 1000 nM. For the same compound, the Activity in test [1] stood at 800.
The matching figures for `COc1ccc(OC)c2c1C(=O)C(Cl)=C(Oc1cccc(O)c1)C2=O`: 67 nM, 300 nM, 1000 nM and 10.
As for `COc1ccc2c3c(oc2c1)C(=O)c1c(OC)ccc(OC)c1C3=O`, the IC50 worked out at 14500 nM in the test on HL-60 and 1000 nM in the test on SCLC. In test [1], this compound registered an Activity of 2.
For `O=C1c2ccccc2C(=O)c2c1oc1cc(O)cc(O)c21`, the half-maximal inhibitory concentration (IC50) in the test with SCLC amounted to 1030 nM. Also, the concentration for complete growth inhibition in the test with NCI is 1000 nM. Besides, the Activity in test [1] was above 100000.
Take `O=C1C=CC(=O)c2c(O)c(Oc3ccccc3)c(Cl)c(O)c21`: the IC50 in the test on HL-60 stood at 220 nM; in the test on SCLC, 250 nM. For the same compound, the concentration for complete growth inhibition with NCI is 100 nM. In test [1], this compound returned an Activity of 4000.
As for `COc1cc(OC)cc(OC2=C(Cl)C(=O)c3c(O)ccc(O)c3C2=O)c1`, the half-maximal inhibitory concentration (IC50) in the test with HL-60 was found to be 70 nM; with SCLC, 750 nM. The concentration for complete growth inhibition in the test with NCI is 1000 nM. For the same compound, the Activity in test [1] was determined as 50.
Take `COc1c(Cl)c(Cl)c(OC)c2c1C(=O)C=CC2=O`: the IC50 came out at 1000 nM with HL-60 and 750 nM in the test with SCLC. This compound also came in with an Activity in test [1] of 10.
Turning to `COc1cc(OC)cc(OC2=C(Cl)C(=O)c3c(OC(C)=O)ccc(OC(C)=O)c3C2=O)c1`, the results for the half-inhibitory concentration (IC50) in the test with HL-60 and in the test on SCLC were 500 nM and 1100 nM, respectively. Also, in the test with NCI, the concentration for complete growth inhibition was 1000 nM. Moreover, the Activity in test [1] was found to be 50.

The values are drawn from ChEMBL document CHEMBL1132696, “Design of antineoplastic agents based on the "2-phenylnaphthalene-type" structural pattern. 4. Synthesis and biological activity of 2-chloro-3-(substituted phenoxy)-1, 4-naphthoquinones and related 5,8-dihydroxy-1,4-naphthoquinones” (J Med Chem, 1999).
